Published values collected from several papers.
Lines come from different studies, so protocols differ.
Target: Mitogen-activated protein kinase 10 (MAPK10, Homo sapiens, UniProt P53779)

`COc1cc2ncnc(Nc3ccc(Oc4ccccc4)c(C)c3C)c2cc1OC` has an inhibition of -1% (enzyme activity; inhibitor; 1 µM).
For `O=C1NC(=O)c2cc(Nc3ccc(F)cc3)c(Nc3ccc(F)cc3)cc21`, the remaining signal was 97.3% (cell-free assay; 0.5 µM).
With `CN1CC(Oc2cnc(C#N)cc2-c2ccn3nc(NC(=O)C4CC4)cc3c2)C1` the inhibition was 2% (enzyme activity; inhibitor; 1 µM).
With `CNC(=O)Nc1ccc2c(c1)CC[C@@]21OC(=O)N(CC(=O)N(Cc2ccc(F)cc2)[C@@H](C)C(F)(F)F)C1=O` the remaining binding was 73% (cell-free assay; competition with immobilised ligand; 1 µM).
For `Cc1ccc(C(=O)NCc2ccsc2)cc1C#Cc1cn(C(C)C)c2ncnc(N)c12`, the activity vs control was 84% (enzyme activity; inhibitor; 1 µM).
`Nc1ncnc2c1ncn2[C@@H]1O[C@H](COP(=O)(O)OP(=O)(O)OP(=O)(O)O)[C@@H](O)[C@H]1O` gave a ΔTm of 2.73 °C (thermal stability; DSF; 200 µM).
`Cc1cnc(NC2CCOCC2)nc1-n1cnc(C(=O)NC(CN)c2cc(F)cc(Cl)c2)c1` (stereo not drawn) has a remaining activity of 55% (enzyme activity; inhibitor; radiometric; 1 µM).
The remaining activity of `Cc1ccc(C(=O)Nc2ccc(CN3CCN(C)CC3)c(C(F)(F)F)c2)cc1C#Cc1cnc2cccnn12` is reported as 85% (enzyme activity; inhibitor; 23.5 nM).
For `COc1cc(Nc2cnc(C#N)c(O[C@H](C)CN(C)C)n2)ncc1-c1cnn(C)c1`, the remaining activity was 113% (enzyme activity; inhibitor; radiometric; 1 µM).
The remaining activity of `Cc1sc(C(=O)NC2COC2)cc1-n1cc(NC(=O)Nc2c(F)cccc2Cl)cn1` is reported as 10.5% (enzyme activity; inhibitor; 10 µM).
For `COc1cc(/C=C/C(=O)CC(=O)/C=C/c2ccc(O)c(OC)c2)ccc1O`, the activity vs control was 109% (enzyme activity; inhibitor; 1 µM).
The remaining binding of `Cc1c(NC(=O)c2cc(C(N)=O)nc3cc(F)ccc23)c(C(F)(F)F)nn1Cc1ccc(C(C)(C)C)cc1` is reported as 100% (cell-free assay; competition with immobilised ligand; 1 µM).
With `FC(F)(F)Oc1cccc(-c2cnc3ccc(-c4ccncc4)nn23)c1` the activity vs control was 81% (enzyme activity; inhibitor; radiometric; 5 µM).
The remaining binding of `c1ccc(N2CCN(Cc3nc4ccccc4[nH]3)CC2)nc1` is reported as 100% (binding; competition with immobilised ligand; 1 µM).
For `COc1cc(-c2cc(-c3ccc(N4CCNCC4)cc3)cnc2C)cc(OC)c1OC`, the inhibition was 3% (enzyme activity; inhibitor; 1 µM).
For `N#CCCc1ccc2c(c1)-c1[nH]c3ccc([N+](=O)[O-])cc3c1CC(=O)N2`, the remaining signal was 93.3% (cell-free assay; 0.5 µM).
For `CC1=C(C#N)C(c2ccc3c(c2)c(NC(=O)c2ccccc2C)nn3C)C(C#N)=C(C)N1`, the remaining binding was 100% (cell-free assay; competition with immobilised ligand; 1 µM).
`CNC(=O)c1cc(Oc2ccc(NC(=O)Nc3ccc(Cl)c(C(F)(F)F)c3)cc2)ccn1` gave an inhibition of 66% (enzyme activity; inhibitor; 10 µM).
`CCC(=O)N[C@@H]1CC[C@H](C(=O)N(C)c2ccc(-c3nc4ccccc4o3)cc2)C1` has a remaining binding of 100% (cell-free assay; competition with immobilised ligand; 1 µM).
For `CC(C)(C)c1nc(-c2cccc(NS(=O)(=O)c3c(F)cccc3F)c2F)c(-c2ccnc(N)n2)s1`, the remaining activity was 118% (enzyme activity; inhibitor; radiometric; 1 µM).
`C[C@@]1(Cc2ccc(C#N)cc2)C(=O)N(c2cc(Cl)cc(Cl)c2)c2ncc(C(=O)NC3(c4nc(C5CCC5)no4)CC3)n21` has a remaining binding of 100% (cell-free assay; competition with immobilised ligand; 1 µM).
The remaining activity of `FC(F)c1nc2ccccc2n1-c1nc(N2CCOCC2)nc(N2CCOCC2)n1` is reported as 88% (enzyme activity; inhibitor; 10 µM).
For `Cc1ccc(NC(=O)c2ccc(C)c(C(F)(F)F)c2)cc1C#Cc1nn(C2CCC(O)CC2)c2ncnc(N)c12` (stereo not drawn), the remaining signal was 40% (cell-free assay; 10 µM).
For `CS(=O)(=O)N1CCCC(NC(=O)[C@H](CCC2CCCCC2)NC(=O)c2ccc(CNc3ncnc4c3nnn4-c3ccccc3)cc2)C1` (stereo partly drawn), the remaining binding was 100% (cell-free assay; competition with immobilised ligand; 0.1 µM).
